# Tests used:
# [1] = test system: Carboxypeptidase G1 (Pseudomonas); assay: Tested for substrate activity of compound for Carboxypeptidase G1
# Mus musculus [2] = assay: Toxicity in mice after 10-24 days at a dose of 20 mg/kg/day; value is 18/9; format: functional
# Mus musculus [3] = assay: Weight change on day 7 in L1210 Lymphoid Leukemia in mice at a dose of 20 mg/kg/day (qdx9); format: functional
# Procedure, shortened: (§1)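 Male B6D2F₁J mice (20–25 g) bearing ip L1210 ascites (10⁵ cells, day 0) were used, 5 per group. Drug was given ip in water at pH 7.5–8.0 from day 1 on q2d×5, qd×9 or b.i.d.×10 schedules. Animals were weighed after 7 days and percent weight change recorded.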
# Mus musculus [4] = assay: Toxicity in mice after 10-22 days at a dose of 40 mg/kg/day; value is 15/9; format: functional
# Mus musculus [5] = organism: Mus musculus; assay: Percentage increase in life span after 12-20 days; format: functional
# Procedure, shortened: (§2)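 Male B6D2F1J mice (20–25 g), randomized after i.p. inoculation with 10^5 L1210 ascitic leukemia cells on day 0. Drug in water, pH 7.5–8.0, given i.p. on a q2d×5, qd×9 (from day 1) or b.i.d.×10 schedule; 5 mice per group. %ILS = [(T/C) − 1]100 from median survival days of treated versus control mice. Range is survival days.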
# [6] = molecular target: Dihydrofolate reductase (Lactobacillus casei) (UniProt P00381); conditions: Lacticaseibacillus casei
# Mus musculus [7] = assay: Weight change on day 7 in L1210 Lymphoid Leukemia in mice at a dose of 2 mg/kg/day (1dx9); format: functional
# Procedure, shortened: as §1
# [8] = molecular target: T1, Dihydrofolate reductase (Mus musculus) (UniProt P00375); assay: Binding affinity to Dihydrofolate reductase of L1210/R71 using spectrophotometric assay
# T1 sequence (whole entry): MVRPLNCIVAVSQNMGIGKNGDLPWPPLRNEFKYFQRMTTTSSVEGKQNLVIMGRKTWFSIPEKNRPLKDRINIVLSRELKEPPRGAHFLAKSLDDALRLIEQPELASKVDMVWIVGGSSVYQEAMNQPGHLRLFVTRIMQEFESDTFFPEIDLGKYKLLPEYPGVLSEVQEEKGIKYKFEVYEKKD
# Procedure, shortened: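 The enzyme was isolated from MTX-resistant L1210/R71 cultured cells and purified on MTX-agarose. The assay measured ΔA340 at 22 °C in 0.1 M Tris, pH 7.0, with 62 nM enzyme. Enzyme was preincubated 2 min with inhibitor and NADPH, and dihydrofolate was then added to start the reaction. ID₅₀ determined.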
# Mus musculus [9] = organism: Mus musculus; assay: Percentage increase in life span after 10-22 days; format: functional
# Procedure, shortened: as §2
# Mus musculus [10] = organism: Mus musculus; assay: Percentage increase in life span after 10-24 days; format: functional
# Procedure, shortened: as §2
# Mus musculus [11] = assay: Weight change on day 7 in L1210 Lymphoid Leukemia in mice at a dose of 20 mg/kg/day (qdx5); format: functional; conditions: in the assay text read “q2dx5” for “qdx5”
# Procedure, shortened: as §1
# [12] = molecular target: T1, Dihydrofolate reductase (Mus musculus); assay: Binding affinity to Dihydrofolate reductase of L1210 cell line using [H]MTX as radioligand; format: cell-based
# Procedure, shortened: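 Competitive [³H]MTX binding to dihydrofolate reductase from L1210 leukemia. Ascites cells from tumor-bearing mice were washed and lysed before use. The assay ran at 37 °C in 0.1 M potassium phosphate, pH 6.8. ID₅₀ was read as inhibition of radioligand binding, with MTX included in each experiment.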
# Mus musculus [13] = assay: Weight change on day 7 in L1210 Lymphoid Leukemia in mice at a dose of 8 mg/kg/day (1dx9); format: functional
# Procedure, shortened: (§3)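 Male B6D2F1J mice (20–25 g) were inoculated i.p. with 10⁵ L1210 ascites cells on day 0 and randomized into groups of 5. Drug in water at pH 7.5–8.0 was given i.p. daily for 9 days (qd×9) from day 1. Animals were weighed after 7 days, and the % body-weight change was recorded under a standard NCI protocol.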
# Mus musculus [14] = assay: Toxicity in mice after 13-18 days at a dose of 20 mg/kg/day; value is 13/9; format: functional
# Mus musculus [15] = assay: Toxicity in mice after 14-22 days at a dose of 8 mg/kg/day; value is 14/8.5; format: functional
# Mus musculus [16] = assay: Toxicity in mice after 12-20 days at a dose of 4 mg/kg/day; value is 13/8.5; format: functional
# Mus musculus [17] = assay: Toxicity in mice after 10-23 days at a dose of 40 mg/kg/day; value is 21/9; format: functional
# [18] = molecular target: T1, Dihydrofolate reductase (Mus musculus)
# Mus musculus [19] = assay: Weight change on day 7 in L1210 Lymphoid Leukemia in mice at a dose of 4 mg/kg/day (1dx9); format: functional
# Procedure, shortened: as §1
# Mus musculus [20] = organism: Mus musculus; assay: Percentage increase in life span after 10-23 days; format: functional
# Procedure, shortened: as §2
# L1210 = assay: Cytotoxicity against L1210 cells; format: functional; conditions: Mus musculus, read-out: ID50 (the source's name)
# Mus musculus [21] = organism: Mus musculus; assay: Percentage increase in life span after 11-16 days; format: functional
# Procedure, shortened: as §2
# [22] = Tested for substrate activity of compound for Carboxypeptidase G1; parameters: species or system Mus musculus
# Procedure, shortened: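 Cleavage by carboxypeptidase G₁ was followed as the A320 change on release of the pteroate. Conditions were 37 °C in 0.05 M potassium phosphate, pH 6.7, with 100 μM ZnSO₄. Enzyme was diluted in 1% BSA to give ΔA320 of 0.02–0.2/min. Km and Vmax came from Lineweaver-Burk plots. Ki came from competitive runs varying analogue against fixed MTX, or vice versa.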
# [23] = molecular target: Dihydrofolate reductase (Lactobacillus casei) (UniProt P00381); conditions: Lacticaseibacillus casei; remark: listed apart in the source
# Mus musculus [24] = organism: Mus musculus; assay: Percentage increase in life span after 14-22 days; format: functional
# Procedure, shortened: as §2
# Mus musculus [25] = organism: Mus musculus; assay: Percentage increase in life span after 13-18 days; format: functional
# Procedure, shortened: as §2
# Mus musculus [26] = assay: Weight change on day 7 in L1210 Lymphoid Leukemia in mice at a dose of 40 mg/kg/day (qdx9); format: functional
# Procedure, shortened: as §3
# Mus musculus [27] = assay: Toxicity in mice after 11-16 days at a dose of 2 mg/kg/day; value is 12/8.5; format: functional
# Mus musculus [28] = organism: Mus musculus; assay: Percentage increase in life span after 12-15 days; format: functional
# Procedure, shortened: as §2
# Mus musculus [29] = assay: Weight change on day 7 in L1210 Lymphoid Leukemia in mice at a dose of 10 mg/kg/day (qd x9); format: functional
# Procedure, shortened: as §1
# Mus musculus [30] = assay: Toxicity in mice after 12-15 days at a dose of 10 mg/kg/day; value is 13/9; format: functional
# Mus musculus [31] = assay: Toxicity in mice after 13-20 days at a dose of 40 mg/kg/day; value is 19/9; format: functional
# Mus musculus [32] = assay: Toxicity in mice after 15-17 days at a dose of 20 mg/kg/day; value is 16/9; format: functional
# Mus musculus [33] = organism: Mus musculus; assay: Percentage increase in life span after 13-20 days; format: functional
# Procedure, shortened: as §2
# Mus musculus [34] = assay: Toxicity in mice after 17-18 days at a dose of 30 mg/kg/day; value is 17/9; format: functional
# Mus musculus [35] = assay: Weight change on day 7 in L1210 Lymphoid Leukemia in mice at a dose of 30 mg/kg/day (qdx9); format: functional
# Procedure, shortened: as §1
# Mus musculus [36] = organism: Mus musculus; assay: Percentage increase in life span after 17-18 days; format: functional
# Procedure, shortened: as §2
# Mus musculus [37] = organism: Mus musculus; assay: Percentage increase in life span after 15-17 days; format: functional
# Procedure, shortened: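 Male B6D2F1J mice (20–25 g) were inoculated i.p. with 10⁵ L1210 ascitic leukemia cells on day 0 and randomized into groups of 5. Drug in water at pH 7.5–8.0 was given i.p. from day 1 on qd×9, q2d×5 or b.i.d.×10 schedules. Weight change was recorded at day 7. %ILS = [(T/C) − 1]100, using median survival days; ≥25% counts as significant.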
# Chain of Dihydrofolate reductase (Lactobacillus casei) (P00381 whole entry): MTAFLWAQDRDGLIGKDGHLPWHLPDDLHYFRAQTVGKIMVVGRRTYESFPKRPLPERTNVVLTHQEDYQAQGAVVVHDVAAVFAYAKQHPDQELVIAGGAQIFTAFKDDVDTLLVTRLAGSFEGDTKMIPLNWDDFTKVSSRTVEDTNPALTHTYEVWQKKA
smiles,measurement,setting,value
CN(Cc1cnc2nc(N)nc(N)c2n1)c1ccc(C(=O)NC(CCCCC(=O)O)C(=O)O)cc1 (stereo not drawn),Km,[1],481 µM
same,Vmax,[1],0.44 min⁻¹
same,T/C,Mus musculus [2],18
same,Weight change,Mus musculus [3],-2%
same,T/C,Mus musculus [4],15
same,ILS,Mus musculus [5],52%
same,ID50,[6],6.3 nM
same,Weight change,Mus musculus [7],10%
same,ID50,[8],39 nM
same,ILS,Mus musculus [9],67%
same,ILS,Mus musculus [10],100%
same,Weight change,Mus musculus [11],6%
same,ID50,[12],2.8 nM
same,Weight change,Mus musculus [13],4%
same,T/C,Mus musculus [14],13
same,T/C,Mus musculus [15],14
same,T/C,Mus musculus [16],13
same,T/C,Mus musculus [17],21
same,ID50,[18],6.9 nM
same,Weight change,Mus musculus [19],4%
same,ILS,Mus musculus [20],133%
same,IC50,L1210,10 nM
same,ILS,Mus musculus [21],41%
same,Ki,[22],22000 nM
same,ID50,[23],18 nM
same,ILS,Mus musculus [24],65%
same,ILS,Mus musculus [25],44%
same,Weight change,Mus musculus [26],-4%
same,T/C,Mus musculus [27],12
CN(Cc1cnc2nc(N)nc(N)c2n1)c1ccc(C(=O)NC(CCCCCC(=O)O)C(=O)O)cc1 (stereo not drawn),ILS,Mus musculus [28],44%
same,Weight change,Mus musculus [29],11%
same,Weight change,Mus musculus [3],7%
same,T/C,Mus musculus [30],13
same,ID50,[8],35 nM
same,T/C,Mus musculus [31],19
same,T/C,Mus musculus [32],16
same,ILS,Mus musculus [33],111%
same,T/C,Mus musculus [34],17
same,IC50,L1210,6.3 nM
same,Weight change,Mus musculus [35],9%
same,ILS,Mus musculus [36],89%
same,ILS,Mus musculus [37],78%
same,Weight change,Mus musculus [26],6%

# — ChEMBL document CHEMBL1122411 (J Med Chem, 1983)
